A selection: hits, their analogues and other compounds. The true share with any hit is near 1.9%.
NPY2 pot ag: human NPY-Y2 potentiation or agonism, primary screen; P49146; cells expressing NPY-Y2, potentiator/agonist read-out; activation, % at 3.6 µM; 0.45% of 220,000 active; AID 1359; in the data active means activation above about 27%;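 further: cells stimulated with NPY near EC25 plus isoproterenol at EC100; 0% = vehicle plus submaximal agonist and 100% = vehicle plus saturating agonist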
NPY Y1 blocker: antagonists of human neuropeptide Y receptor Y1 | 1% of 200,000 active | P25929 | HEK293-CNG Y1 cells, membrane potential fluorescence; NPY at EC95, then isoproterenol | inhibition, % at 3.6 µM | AID 1040;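 active means inhibition above the campaign mean inhibition of all tested compounds plus 3 SD, cut at about 20% in these data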;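 further: 0% = DMSO wells given NPY plus isoproterenol and 100% = isoproterenol alone without NPY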
Target sequence (P25929 whole entry, looked up): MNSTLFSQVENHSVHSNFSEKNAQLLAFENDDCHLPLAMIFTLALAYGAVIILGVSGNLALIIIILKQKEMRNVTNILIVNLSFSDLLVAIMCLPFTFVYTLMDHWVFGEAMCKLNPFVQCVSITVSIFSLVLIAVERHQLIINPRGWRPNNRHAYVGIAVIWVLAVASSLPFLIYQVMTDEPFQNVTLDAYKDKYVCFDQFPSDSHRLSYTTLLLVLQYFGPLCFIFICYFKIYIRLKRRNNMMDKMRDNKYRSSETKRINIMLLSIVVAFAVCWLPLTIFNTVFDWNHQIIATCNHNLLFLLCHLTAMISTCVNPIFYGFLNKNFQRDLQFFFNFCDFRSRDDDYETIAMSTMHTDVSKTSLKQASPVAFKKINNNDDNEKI
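Test system – HEK293 Y1/CNG channel cell line · Also added – NPY agonist 25 nM, then isoproterenol 1 µM plus Ro 20-1724 25 µM · Compound dosing – one concentration, 3.6 µM, in 0.4% DMSO · Schedule – compound incubation 1 h at room temperature, readout 45 min post-stimulation · Technique – fluorescence, membrane potential probe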
NPY-Y2 antag: NPY-Y2 (human) receptor antagonism. inhibition, % at 2.7 µM. 0.99% of 140,000 active. P49146. NPY-Y2 expressing cells, antagonist mode. AID 793; in the data active means inhibition above about 17%;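 further: 0% = vehicle with agonist challenge and 100% = reference antagonist with challenge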
NPY1 pot ag: potentiators or agonists of human neuropeptide Y receptor Y1 | activation, % at 3.6 µM | NPY-Y1 expressing cells, potentiator/agonist activation | 0.37% of 220,000 active | P25929; in the data active means activation above about 33%, passing the limit was not always enough;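 further: cells stimulated with NPY at EC10 then isoproterenol at EC100; 0% = low agonist plus stimulus and 100% = saturating agonist plus stimulus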
NPY-Y1 antag ct: human NPY-Y1 antagonism in NPY-Y2 counter-screen; shares compounds with NPY-Y2 antag; cell-based NPY-Y1 antagonism counterscreen; inhibition, % at 3.6 µM; 19% of 710 active;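 further: cells challenged with NPY then isoproterenol with cAMP sensed through a CNG channel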
NPY2 antag conf: human NPY-Y2 antagonism, confirmation. shares compounds with NPY-Y2 antag. HEK293 NPY-Y2 CNG channel, membrane potential fluorescence. inhibition, % at 2.8 µM. 32% of 710 active;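 active means mean inhibition of triplicate wells above the hit cutoff set in the primary screen, cut at about 17% in these data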;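 further: 0% = DMSO with NPY challenge and 100% = BIIE0246 high control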
NPY-Y1 ant conf: human NPY-Y1 antagonism, confirmation; shares compounds with NPY Y1 blocker; HEK293-CNG NPY-Y1, membrane potential fluorescence, cAMP; NPY challenge against isoproterenol-raised cAMP; inhibition, % at 3.6 µM; 21% of 1,200 active;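 further: 0% = vehicle with agonist plus stimulus and 100% = stimulus alone without agonist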
NPY2 antag ctr: antagonizes human NPY-Y2, counter-screen to NPY-Y1 antagonists; 28% of 1,200 active; inhibition, % at 3.6 µM; HEK293 NPY-Y2 CNG membrane potential fluorescence, antagonism; cells given NPY, then isoproterenol; AID 1255; shares compounds with NPY Y1 blocker; in the data active means inhibition above about 17%;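 further: 0% = DMSO with agonist challenge and 100% = reference antagonist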
NPY-Y2 pot conf: human NPY-Y2 potentiation or agonism, confirmation; shares compounds with NPY2 pot ag; cell-based NPY-Y2 potentiator/agonist assay; activation, % at 3.6 µM; 20% of 450 active; AID 1539; in the data active means activation above about 33%
NPY-Y1 potentiator: NPY-Y1 potentiation or agonism as NPY-Y2 counter-screen; AID 1651; shares compounds with NPY2 pot ag; Y1 HEK293-CNG cells, membrane potential fluorescence; activation, % at 3.6 µM; 20% of 450 active; in the data active means activation above about 45%;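 further: cells stimulated with submaximal NPY then isoproterenol with phosphodiesterase inhibitor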
NPY-Y1 ag 2: counter-screen for NPY-Y2 potentiators: agonists of human NPY-Y1 | shares compounds with NPY2 pot ag | HEK293 Y1-CNGC, membrane potential fluorescence, agonism | activation, % at 3.6 µM | 37% of 450 active | AID 1702;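 active means activation above the mean of DMSO-only control wells plus 3 SD, cut at about 18% in these data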;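 further: cells stimulated with 1 µM isoproterenol plus the PDE inhibitor Ro 20-1724; 0% = isoproterenol with DMSO and no NPY and 100% = 40 nM NPY; Y1 agonists lower the membrane potential dye signal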
CNGC inh: cyclic nucleotide gated channel inhibition as counter-screen. shares compounds with NPY2 pot ag. HEK293-CNG parental, isoproterenol cAMP, membrane potential fluorescence. inhibition, % at 3.6 µM. 32% of 450 active;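 active means inhibition above the control-well mean plus 3 SD of those wells, cut at about 22% in these data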;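 further: 0% = DMSO with isoproterenol and 100% = DMSO without isoproterenol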
NPY-Y2 ag 2: counter-screen for NPY-Y2 potentiators: agonists of human NPY-Y2; shares compounds with NPY2 pot ag; HEK293 Y2/CNGC cells, membrane potential fluorescence, agonist mode; activation, % at 3.6 µM; 56% of 450 active;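 active means activation above the mean of solvent-only control wells plus 3 SD, cut at about 10% in these data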;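 further: cells stimulated by isoproterenol with no NPY added so direct agonism is tested; 0% = DMSO with isoproterenol alone and 100% = NPY at EC100 plus isoproterenol; agonism lowers probe fluorescence through less cAMP and CNG channel opening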
Numbers without * were called inactive; x = not tested or not shown. Unless noted, no stated cut-off is given here; in the data, active means inhibition above about 20%; inactive means the rest.

SMILES	NPY2 pot ag	NPY Y1 blocker	NPY-Y2 antag	NPY1 pot ag	NPY-Y1 antag ct	NPY2 antag conf	others
CCOC(=O)C1(Cc2ccccc2)CCN(Cc2cc(OC)c3c(c2)OCO3)CC1	-8	25*	x	-1	x	x	NPY-Y1 ant conf=7;NPY2 antag ctr=10
O=C(OCC(=O)N1N=C(c2ccc(Cl)cc2)CC1c1ccco1)c1ccccc1O (stereo unspecified)	-7	22*	11	-3	x	x	NPY-Y1 ant conf=6;NPY2 antag ctr=9
c1ccc(C(Cc2nc(-c3ccncc3)no2)c2ccccc2)cc1	42*	3	23*	38	9	4	NPY-Y2 pot conf=14;NPY-Y1 potentiator=-11;NPY-Y1 ag 2=2;CNGC inh=-9;NPY-Y2 ag 2=2
O=C(NNc1cccc(Cl)n1)c1ccc(Cl)cc1Cl	-3	4	-1	12	x	x
O=C1CCCC2=C1C(c1ccncc1)c1c(nc(SCc3ccccc3Cl)[nH]c1=O)N2 (stereo unspecified)	-6	-1	2	-5	x	x
CC(C)(C)OC(=O)N1CCC[C@H]1C(=O)N/N=C/c1cccc2nccnc12	16	x	x	7	x	x
O=C1C=C(c2ccccc2)CC(/C=C/c2ccccc2)C1 (stereo unspecified)	4	23*	9	-38	x	x	NPY-Y1 ant conf=16;NPY2 antag ctr=10
Clc1ccc(CSc2nnc(/C=C/c3ccccc3)o2)cc1	-9	1	18*	-19	24*	21*
O=C(O)c1ccccc1C(=O)Nc1ccc(S(=O)(=O)NC2CCCCC2)cc1	0	0	2	10	x	x
Cc1ccc2cc(CN(CCN3CCCC3)C(=O)Nc3ccccc3)c(=O)[nH]c2c1C	-31	15	6	-32	x	x
O=C1CSC(c2ccccn2)N1c1ccc(C(F)(F)F)cc1 (stereo unspecified)	-17	x	x	-4	x	x
Cc1cccc(N2CCN(Cc3nc(-c4cccc(Cl)c4)oc3C)CC2)n1	-28	19	x	-20	x	x
N#CC1(c2ccccc2)CCC(=O)N1Cc1ccccc1 (stereo unspecified)	10	x	x	17	x	x
O=C(NC1CCCCC1)C(c1ccc2ncccc2c1)N(Cc1ccc2c(c1)OCO2)C(=O)c1ccc2c(c1)OCCO2 (stereo unspecified)	-7	3	5	-13	x	x
CCC(C)(C)NC(=O)C(c1ccncc1)N(C(=O)c1sc(C)nc1C)c1ccc(C)cc1 (stereo unspecified)	8	2	x	-2	x	x
CC(=O)c1ccc(N2CCN(C(=S)Nc3ccc(Oc4ccccc4)cc3)CC2)cc1	39*	-1	x	12	x	x	NPY-Y2 pot conf=1;NPY-Y1 potentiator=-20;NPY-Y1 ag 2=-9;CNGC inh=-4;NPY-Y2 ag 2=11*
CCOC(=O)n1c(O)c(N=NC(N)=S)c2cc(C)ccc21	-15	x	x	25	x	x
Cc1ccc(-c2nnc3sc(C4COc5ccccc5O4)nn23)cc1 (stereo unspecified)	0	1	18*	6	19	15
Cc1ccccc1NC1=C(Cl)C(=O)N(C2CCCCC2)C1=O	7	22*	3	-14	x	x	NPY-Y1 ant conf=7;NPY2 antag ctr=1
O=C(O)CCCCCCC1C(=O)NC(=O)N1CCC(O)C1CCCCC1 (stereo unspecified)	-2	24*	5	-50	x	x	NPY-Y1 ant conf=28*;NPY2 antag ctr=21*
CC[n+]1c(/C=C(\C)Nc2ccccc2)sc2ccccc21	-1	7	23*	-18	10	15
O=c1/c(=C/c2ccc(O)cc2)sc2nc3cc(Br)cnc3n12	-6	-1	x	7	x	x

Source: PubChem
